Compound activity deposited in PubChem by Johns Hopkins Ion Channel Center.
MrgX1 antagonist: antagonists of human MrgX1 receptor, primary screen, HEK293 cells, Fluo-4 calcium flux. Mas-related G-protein coupled receptor member X1 (Homo sapiens), Q96LB2. B-score at 10 µM. AID 588676, 2011. 310,000 compounds, 1.3% hits. BAM8-22 antagonism; active compounds read low;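 active = calcium-response B-score plate-corrected more than 3 library SD below zero, starting fluorescence within 5 deviations, no agonist response on first addition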;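 note: peak minus trough fluorescence over baseline after final BAM8-22 challenge near maximal dose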
Target sequence (Q96LB2 whole entry, looked up): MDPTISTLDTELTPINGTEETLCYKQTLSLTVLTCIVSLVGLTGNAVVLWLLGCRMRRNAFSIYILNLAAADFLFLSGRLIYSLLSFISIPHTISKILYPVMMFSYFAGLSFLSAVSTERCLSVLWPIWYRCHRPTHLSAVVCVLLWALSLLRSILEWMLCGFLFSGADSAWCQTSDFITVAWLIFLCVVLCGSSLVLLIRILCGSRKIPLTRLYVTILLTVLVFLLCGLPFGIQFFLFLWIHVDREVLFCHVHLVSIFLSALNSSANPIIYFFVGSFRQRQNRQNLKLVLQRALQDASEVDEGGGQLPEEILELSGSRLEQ
MrgX1 ag: agonists of human MrgX1 receptor, primary screen, HEK293 cells, Fluo-4 calcium flux | Mas-related G-protein coupled receptor member X1 (Homo sapiens), Q96LB2 | Fluo-4 calcium fluorescence, agonist mode; active compounds read high | B-score at 10 µM | 310,000 compounds, 0.44% hits | AID 588627, 2011;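 active = calcium response B-score plate-corrected fluorescence ratio at least 3 library SD, with starting fluorescence B-score inside 5 SD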
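Assay system: stable human MrgX1 HEK293 cell line. Quantity: 15,000 cells per well. Schedule: cells plated overnight, dye loaded 0.5 h 37 °C, 0.5 h room temperature. Detection: Fluo-4 NW calcium-flux fluorescence, kinetic read. Read-out basis: peak-minus-minimum fluorescence over baseline, converted to B scores. Control set: positive and negative control wells on each plate.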
RGS4 block: RGS4 inhibitors, primary screen, cell-based, HEK293 M3R inducible RGS4, calcium flux | AID 463165, 2010 | B-score at 10 µM | 310,000 compounds, 0.45% hits | Fluo-4 calcium flux; active compounds read high; triggered by carbachol at its EC20;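 active = B-score, a plate-corrected calcium signal, over three deviations above library mean, with baseline fluorescence within five deviations of library mean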;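 note: RGS4 expression induced by doxycycline in cells with stable M3 receptor; B-score is computed from the integrated fluorescence ratio over baseline after carbachol; higher B-score means a larger calcium signal and so more RGS4 inhibition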
Target sequence (P49798 whole entry, looked up): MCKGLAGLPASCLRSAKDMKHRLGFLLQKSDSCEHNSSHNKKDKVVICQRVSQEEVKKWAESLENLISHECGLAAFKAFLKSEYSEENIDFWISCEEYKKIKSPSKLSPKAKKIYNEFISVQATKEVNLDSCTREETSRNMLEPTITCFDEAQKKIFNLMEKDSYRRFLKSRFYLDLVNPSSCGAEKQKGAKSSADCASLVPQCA
MrgX1 allo act: positive allosteric modulators of MrgX1, primary screen, HEK293 cells, Fluo-4 calcium flux. Mas-related G-protein coupled receptor member X1 (Homo sapiens), Q96LB2. FDSS; active compounds read high. B-score at 10 µM. 310,000 compounds, 0.63% hits;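 active = plate-corrected calcium response at least 3 library SD above typical, normal starting fluorescence, not activating the receptor alone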;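 note: compound read alongside a low EC10 to EC30 dose of BAM8-22 agonist; peak minus trough fluorescence over baseline measured at the second addition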
RGS4 act: RGS4 potentiators or activators, primary screen, cell-based, HEK293 M3R inducible RGS4, calcium flux | carbachol calcium flux Fluo4; active compounds read low | B-score at 10 µM | 310,000 compounds, 0.92% hits | AID 463111, 2010;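 active = B-score of the integrated calcium signal more than 4 SD below the library mean, with starting fluorescence not abnormally high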;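 note: negative B-score means reduced calcium response which marks RGS4 activation or potentiation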
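test system = HEK293 cells with stable M3R and inducible RGS4 | schedule = recording 10 s baseline at 1 Hz, 100 s post-agonist | technique = Fluo4-AM (2 µM) calcium-flux fluorescence, kinetic read | measure = Agonist-evoked peak-minus-minimum fluorescence over baseline, integrated ratio, B score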
RGS4 block valid: enhanced carbachol calcium response, M3R/RGS4 cells, RGS4 inhibitor project, cell-based, validation screen, HEK293 M3R/RGS4, calcium flux; shares compounds with RGS4 block; carbachol calcium Fluo-4 fluorescence; carbachol added at its EC20; 0 = buffer wells, 100 = carbachol control; calcium response, % at 10 µM; 1,700 compounds, 65% hits; AID 492999, 2010;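 active = duplicate-averaged calcium response above the buffer-only control mean plus 5 SD of those controls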;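 note: integrated fluorescence ratio F max minus min over baseline F0; higher response in RGS4-induced cells means RGS4 inhibition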
M3R Ca ctr: carbachol calcium response in non-induced M3R cells, confirmation, counter-screen for RGS4 inhibitor project, cell-based, HEK293 M3R; shares compounds with RGS4 block; carbachol calcium Fluo-4; submaximal (EC20) carbachol stimulus; buffer wells 0%, carbachol control wells 100%; activity (percent), % at 10 µM; 1,900 compounds, 20% hits; AID 493000, 2010; call rule not given here;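 note: RGS4 induction absent so cells express M3R without RGS4; higher means more calcium signal and flags a non-specific hit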
M3R basal Ca ctr: signal in non-induced cells without carbachol, RGS4 inhibitor counter-screen | shares compounds with RGS4 block | calcium response (agonist-mode artifact), % at 10 µM | HEK293 M3R/RGS4 non-induced, Fluo-4 calcium, no carbachol; normalised: buffer wells 0%, carbachol wells 100% | 1,900 compounds, 22% hits;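 active = duplicate-averaged calcium rise in uninduced cells above buffer wells' mean plus 5 SD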
* = called active by the depositor; i = inactive; . = not tested or not shown. Hits are enriched below; roughly 3.5% of the tested compounds scored in any of these assays.

SMILES	MrgX1 antagonist	MrgX1 ag	RGS4 block	MrgX1 allo act	RGS4 act	RGS4 block valid	M3R Ca ctr	M3R basal Ca ctr
COc1cccc(/C=C2\C(=O)C(=O)c3ccccc32)c1	i	30.1*	10.8*	i	i	14.0%*	i	10.5%*
COc1ccc(S(N)(=O)=O)cc1C(=O)OCC1CCCCC1	i	i	i	i	i	.	.	.
Cc1ccccc1-c1nc2sc3c(c2c(=O)o1)CCC3	i	i	i	i	i	.	.	.
Cc1ccc(Nc2nc(N)nc(CN3CCN(Cc4ccc5c(c4)OCO5)CC3)n2)cc1C	.	.	i	.	i	i	i	i
CCCCC1=CC2=C(c3ccco3)C(=O)C(C)(OC(=O)c3ccc(OC)cc3)C(=O)C2=CN1C1CCCC1 (stereo not given)	i	i	i	i	i	i	i	102.0%*
CNS(=O)(=O)c1cccc(C(=O)OCC(=O)N2CCCC2)c1	i	i	i	i	i	.	.	.
COc1ccc(C)cc1N(C(=O)c1snc(C(N)=O)c1N)C(C(=O)NC1CCCCC1)c1ccc(C)o1 (stereo not given)	.	.	i	.	i	.	.	.
COc1ccc(CNC(=O)CCNS(=O)(=O)c2ccc(Cl)cc2)cc1	i	i	i	i	i	.	i	i
CCSc1nc2ccccc2n1C(=O)/C=C\c1ccc(OC)c(OC)c1	i	i	13.6*	i	i	21.5%*	75.5%*	7.5%*
Cc1ccc(-c2cc(-c3ccccc3)nc(N)c2C#N)o1	i	i	i	i	i	i	i	i
O=C(O)CNS(=O)(=O)c1ccc(C2CCCCC2)cc1	i	i	i	i	i	.	.	.
O=c1c2ccccc2nc2c3ccccc3c(NCc3cccnc3)nn12	i	i	i	i	i	.	.	.
CCCCC1=CC2=C(c3ccco3)C(=O)C(C)(OC(=O)c3ccc(OC)cc3)C(=O)C2=CN1C1CC1 (stereo not given)	i	i	9.33*	i	i	5.5%*	i	i
O=C(O)c1ccc(Nc2nc(-c3cc4ccccc4oc3=O)cs2)cc1O	.	.	15.2*	.	i	40.0%*	i	12.0%*
COc1ccc(C(=O)/C=C2/C(=O)Nc3ccccc32)cc1	i	i	7*	i	i	16.5%*	i	i
CC(=O)Nc1cccc(C(=O)/C=C/c2ccc(N(C)C)cc2)c1	i	63.4*	i	i	i	i	i	156.0%*
CCc1ccc(S(=O)(=O)Nc2ccc(O)c3ccccc23)cc1	i	i	4.7*	i	i	10.0%*	i	i
CCCCC1=CC2=C(c3ccco3)C(=O)C(C)(OC(=O)c3ccc(OC)cc3)C(=O)C2=CN1C1CCCCC1 (stereo not given)	i	i	i	i	i	i	i	i
Cc1nn(-c2ccccc2)c2c1C(c1ccc(Cl)cc1)N(c1ccccc1)C(=O)N2 (stereo not given)	i	i	i	i	i	.	.	.
COc1ccccc1CN1CC(C(=O)N2CCC(OC)CC2)CCC1=O (stereo not given)	i	i	i	i	i	.	.	.
CCOc1ccccc1/C=C/C(=O)NCC(=O)N1CCC(N(C)C2CCCCC2C)CC1 (stereo not given)	i	i	i	i	i	.	.	.
Cc1ccc(NC(=S)N/N=C/c2c(C)[nH]c3ccccc23)cc1	i	i	4.93*	i	i	6.5%*	i	12.0%*
Cc1ccc(OC(C)C(=O)N2CC(=O)Nc3ccccc32)cc1 (stereo not given)	i	i	i	i	i	.	.	.
Clc1ccc(C2=Nn3c(nnc3-c3n[nH]c4c3CCC4)SC2)cc1	i	i	i	i	i	i	i	i
COc1ccc(-n2c(SCC#N)nnc2-c2ccc(NS(=O)(=O)c3ccc(C)cc3)cc2)cc1	i	i	7.19*	i	i	13.0%*	i	i
SMILES	MrgX1 antagonist	MrgX1 ag	RGS4 block	MrgX1 allo act	RGS4 act	RGS4 block valid	M3R Ca ctr	M3R basal Ca ctr
CC1(C)OC(=O)C(=CNNc2c(Cl)cc(Cl)cc2Cl)C(=O)O1	i	i	i	i	i	.	.	.
O=C(Nc1ccc(O)cc1)c1cc2ccccc2c(=O)s1	i	i	i	i	i	.	.	.
COc1cc(C=C2C(=O)c3ccccc3C2=O)cc(OC)c1	i	i	7.52*	i	i	8.5%*	i	i
Cc1ccc(S(=O)(=O)N/N=C2/CC(c3ccccc3)Oc3ccccc32)cc1[N+](=O)[O-] (stereo not given)	i	i	i	i	i	.	.	.
CC(=O)c1cccc(NC(=O)C2CCCCC2)c1	i	i	i	i	i	.	.	.
N=C1/C(=C/c2cccn2Cc2ccc(F)cc2)C(=O)N=C2SC=CN12	i	i	i	i	i	.	i	21.0%*
O=C(/C=C/c1ccncc1)c1ccc2c(c1)OCCO2	i	i	7.46*	i	i	32.5%*	i	i
Cc1ccc(Nc2nc(N)nc(CN3CCN(Cc4ccc5c(c4)OCO5)CC3)n2)cc1Cl	i	i	6.22*	i	i	i	i	i
Cc1ccc(N=c2oc3cc(O)ccc3cc2C(N)=O)cc1	i	i	i	i	i	.	i	i
O=C1c2[nH]nc(-c3ccccc3O)c2C(c2cccc(Cl)c2)N1Cc1ccco1 (stereo not given)	i	i	8.08*	i	i	25.0%*	i	i
COc1ccc(C(C[N+](=O)[O-])c2c(-c3ccccc3)cc3ccccn23)c(OC)c1 (stereo not given)	i	54.3*	i	i	i	i	i	20.0%*
COc1cc(C2C(C#N)=C(N)Oc3cc(O)ccc32)cc2c1OCO2 (stereo not given)	i	i	11.8*	i	i	29.0%*	i	i
Cc1ccc(CNC(=O)CN(C(=O)C2(C)CC(=O)N=C3C=CC=CN32)c2ccccc2F)cc1 (stereo not given)	i	i	i	i	i	.	.	.
Cc1ccc(-n2c(SCC(=O)Nc3ccc(N4CCOCC4)cc3)nc3ccccc3c2=O)cc1	i	i	i	i	i	.	.	.
C=CCOc1ccc(/C=C/C(=O)OCC(=O)Nc2c(C)n(C)n(-c3ccccc3)c2=O)cc1	i	i	i	i	i	.	.	.
CC(=O)C1=NN(c2ccc(Cl)cc2)C(c2ccc3c(c2)OCO3)N(C(C)=O)N1C (stereo not given)	i	i	i	i	i	.	.	.
